Laboratory results reported in ChEMBL document CHEMBL2311299, “New 2-(aryloxy)-3-phenylpropanoic acids as peroxisome proliferator-activated receptor α/γ dual agonists able to upregulate mitochondrial carnitine shuttle system gene expression” (J Med Chem, 2013).
The source made the active and inactive calls. The rule behind the calls is not given here.

Legend:
[1] = molecular target: T1, Peroxisome proliferator-activated receptor gamma (Homo sapiens) (UniProt P37231); assay: Transactivation of GAL4-fused human PPARgamma ligand binding domain expressed in HepG2 cells up to 10 uM after 20 hrs by luciferase reporter gene assay; assay type: cell-based
T1 sequence (whole entry): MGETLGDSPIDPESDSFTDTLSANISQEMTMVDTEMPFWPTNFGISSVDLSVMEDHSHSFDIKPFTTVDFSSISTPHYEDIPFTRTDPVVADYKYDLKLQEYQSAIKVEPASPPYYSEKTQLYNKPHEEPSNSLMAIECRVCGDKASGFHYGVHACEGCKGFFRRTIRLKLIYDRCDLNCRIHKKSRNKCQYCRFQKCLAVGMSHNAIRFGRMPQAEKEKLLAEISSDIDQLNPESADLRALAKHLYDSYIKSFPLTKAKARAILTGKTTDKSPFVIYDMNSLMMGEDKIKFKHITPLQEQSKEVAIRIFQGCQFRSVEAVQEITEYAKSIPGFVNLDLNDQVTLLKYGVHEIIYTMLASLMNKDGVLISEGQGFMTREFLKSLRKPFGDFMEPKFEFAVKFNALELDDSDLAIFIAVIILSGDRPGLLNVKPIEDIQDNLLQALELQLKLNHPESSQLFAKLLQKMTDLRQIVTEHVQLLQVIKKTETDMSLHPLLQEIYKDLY
Method in brief: (§1)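 HepG2 cells transiently transfected (calcium phosphate) with Gal4–PPARα-LBD or Gal4–PPARγ-LBD (30 ng), five-Gal4-element TK-luciferase reporter (100 ng) and pCMVβgal (250 ng). 4 h post-transfection, triplicate 20 h ligand treatment up to 10 μM; luciferase read, β-galactosidase measured with ONPG. Efficacy as % of maximal fold induction by Wy-14,643 (α) or rosiglitazone (γ); experiments repeated at least twice.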

[2] = molecular target: T2, Peroxisome proliferator-activated receptor alpha (Homo sapiens) (UniProt Q07869); assay: Transactivation of GAL4-fused human PPARalpha ligand binding domain expressed in HepG2 cells after 20 hrs by luciferase reporter gene assay relative to WY-14643; assay type: cell-based; method in brief: as §1
T2 sequence (whole entry): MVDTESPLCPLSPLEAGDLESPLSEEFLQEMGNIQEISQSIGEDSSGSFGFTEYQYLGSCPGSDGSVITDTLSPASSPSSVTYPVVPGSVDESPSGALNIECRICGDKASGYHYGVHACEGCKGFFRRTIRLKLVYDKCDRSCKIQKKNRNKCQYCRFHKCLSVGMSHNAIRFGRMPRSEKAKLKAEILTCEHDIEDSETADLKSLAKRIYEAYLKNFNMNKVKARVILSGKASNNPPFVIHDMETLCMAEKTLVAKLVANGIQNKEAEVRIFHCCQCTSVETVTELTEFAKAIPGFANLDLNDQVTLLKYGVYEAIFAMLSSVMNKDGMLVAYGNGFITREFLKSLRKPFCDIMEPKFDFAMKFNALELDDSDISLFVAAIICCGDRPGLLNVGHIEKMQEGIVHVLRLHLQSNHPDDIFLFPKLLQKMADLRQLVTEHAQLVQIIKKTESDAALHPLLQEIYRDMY

[3] = molecular target: T3, Peroxisome proliferator-activated receptor alpha (Homo sapiens, UniProt Q07869); assay: Transactivation of GAL4-fused human PPARalpha ligand binding domain expressed in HepG2 cells after 20 hrs by luciferase reporter gene assay; assay type: cell-based
T3 sequence (Q07869 whole entry): T2 sequence (whole entry)
Method in brief: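 HepG2 cells transiently transfected (calcium phosphate) with Gal4–PPARα-LBD or Gal4–PPARγ-LBD (30 ng), five-Gal4-element TK-luciferase reporter (100 ng) and pCMVβgal (250 ng). 4 h post-transfection, triplicate 20 h ligand treatment up to 10 μM; luciferase read, β-galactosidase measured with ONPG.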

[4] = molecular target: T4, Peroxisome proliferator-activated receptor gamma (Homo sapiens, UniProt P37231); assay: Transactivation of GAL4-fused human PPARgamma ligand binding domain expressed in HepG2 cells after 20 hrs by luciferase reporter gene assay; assay type: cell-based
T4 sequence (P37231 whole entry): T1 sequence (whole entry)

[5] = molecular target: T2, Peroxisome proliferator-activated receptor alpha (Homo sapiens); assay: Agonist activity at PPARalpha in human HepG2 cells assessed as upregulation of CPT1 mRNA expression at 1 uM after 24 hrs by RT-PCR analysis relative to control; assay type: cell-based
Method in brief: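 Serum-starved HepG2 cells (24 h depletion) exposed for 24 h to 1 μM ligand; untreated cells as control; Wy 14,643 (50 μM) reference. Total RNA from 1 × 10^6 cells, reverse transcribed, CAC or CPT1 transcript quantified by real-time PCR against human actin. Means ± SD of three duplicate independent experiments; one-way ANOVA, Bonferroni test versus control.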

[6] = molecular target: T2, Peroxisome proliferator-activated receptor alpha (Homo sapiens); assay: Agonist activity at PPARalpha in human HepG2 cells assessed as upregulation of CAC mRNA expression at 1 uM after 24 hrs by RT-PCR analysis relative to control; assay type: cell-based
Method in brief: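 Total RNA from 1 × 10^6 cells, reverse transcribed, CAC or CPT1 transcript quantified by real-time PCR against human actin. Means ± SD of three duplicate independent experiments; one-way ANOVA, Bonferroni test versus control.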

[7] = molecular target: T1, Peroxisome proliferator-activated receptor gamma (Homo sapiens); assay: Binding affinity to PPARgamma-LBD site B (unknown origin) in presence of (S)-2-(biphenyl-4-yloxy)-3-phenylpropanoic acid at 470 uM after 3 hrs by isothermal titration calorimetry assay
Method in brief: (§2)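 ITC at 25 °C on His-tagged PPARγ LBD dialysed into 20 mM Hepes pH 8.0, 1 mM TCEP; DMSO matched (<1%). […] Conditions: ligand 400 μM into 40 μM protein (5); reverse, 400 μM protein into 40 μM ligand (6); 600 μM ligand into 60 μM protein (7); protein 47 μM pre-equilibrated 3 h 1:1 with site-A ligand, titrated with 470 μM ligand (8); reverse titration (9).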

[8] = molecular target: T1, Peroxisome proliferator-activated receptor gamma (Homo sapiens); assay: Binding affinity to PPARgamma-LBD site A and site B (unknown origin) at 40 uM after 3 hrs by isothermal titration calorimetry assay; method in brief: as §2
[9] = molecular target: T1, Peroxisome proliferator-activated receptor gamma (Homo sapiens); assay: Binding affinity to PPARgamma-LBD site A (unknown origin) at 400 uM after 3 hrs by isothermal titration calorimetry assay; method in brief: as §2
[10] = molecular target: T2, Peroxisome proliferator-activated receptor alpha (Homo sapiens); assay: Agonist activity at PPARalpha in human HepG2 cells assessed as upregulation of CAC protein expression at 1 uM after 48 hrs by Western blotting analysis relative to control
[11] = molecular target: T2, Peroxisome proliferator-activated receptor alpha (Homo sapiens); assay: Agonist activity at PPARalpha in human HepG2 cells assessed as upregulation of CPT1 protein expression at 1 uM after 48 hrs by Western blotting analysis relative to control
[12] = molecular target: T1, Peroxisome proliferator-activated receptor gamma (Homo sapiens); assay: Binding affinity to PPARgamma-LBD site B and site C (unknown origin) at 60 uM after 3 hrs by isothermal titration calorimetry assay; method in brief: as §2
[13] = molecular target: T1, Peroxisome proliferator-activated receptor gamma (Homo sapiens); assay: Binding affinity to PPARgamma-LBD site B (unknown origin) at 600 uM after 3 hrs by isothermal titration calorimetry assay; method in brief: as §2

Row | Structure (SMILES) | Emax [2] [%] | EC50 [3] [nM] | EC50 [4] [nM] | further results
1 | O=C(O)C(Cc1ccccc1)Oc1ccc(-c2ccccc2CCc2ccccc2)cc1 (racemic) | 73 | 280 |  | Activity [1]: Active
2 | CCCCCc1ccccc1-c1ccc(OC(Cc2ccccc2)C(=O)O)cc1 (racemic) | 107 | 500 |  | Activity [1]: Active
3 | O=C(O)[C@H](Cc1ccccc1)Oc1ccc(-c2ccccc2)cc1 | 116 |  |  | 
4 | Cc1cc(O[C@@H](Cc2ccccc2)C(=O)O)ccc1-c1ccccc1 | 120 | 80 | 700 | 
5 | Cc1cccc(C)c1-c1ccc(O[C@@H](Cc2ccccc2)C(=O)O)cc1 | 123 | 230 | 2540 | 
6 | Cc1ccccc1-c1ccc(O[C@@H](Cc2ccccc2)C(=O)O)cc1C | 133 | 31 | 640 | 
7 | CC(C)c1ccccc1-c1ccc(OC(Cc2ccccc2)C(=O)O)cc1 (single isomer, unassigned; form 2) [listing 1 of 2 here] |  | 100 |  | 
8 | CC(C)c1ccccc1-c1ccc(OC(Cc2ccccc2)C(=O)O)cc1 (single isomer, unassigned; form 1) [listing 1 of 2 here] | 147 |  |  | fold change (FC) [5]: 2.3; fold change (FC) [6]: 1.5; Ka [7]: 1.87 ×10⁵ /M; Ka [8]: 3.1 ×10⁵ /M; Ka [9]: 3.6 ×10⁵ /M; Activity [10]: Active; Activity [11]: Active
9 | Cc1ccc(-c2ccc(O[C@@H](Cc3ccccc3)C(=O)O)cc2)cc1 | 74 | 210 | 590 | 
10 | Cc1ccccc1-c1ccc(O[C@@H](Cc2ccccc2)C(=O)O)cc1 | 155 | 67 | 1360 | 
11 | Cc1cc(OC(Cc2ccccc2)C(=O)O)cc(C)c1-c1ccccc1 (racemic) | 50 | 2100 | 2040 | 
12 | CCc1ccccc1-c1ccc(O[C@@H](Cc2ccccc2)C(=O)O)cc1 | 143 | 12 | 1200 | 
13 | CC(C)(Sc1ccc(CCN(CCCCC2CCCCC2)C(=O)NC2CCCCC2)cc1)C(=O)O |  |  |  | Activity [5]: Active
14 | O=C(O)[C@H](Cc1ccccc1)Oc1ccc(-c2ccccc2F)cc1 | 68 | 120 | 690 | 
15 | CC(C)c1ccccc1-c1ccc(OC(Cc2ccccc2)C(=O)O)cc1 (single isomer, unassigned; form 2) [listing 2 of 2 here] | 145 |  |  | Activity [1]: Active; Ka [12]: 1.3 ×10⁵ /M; Ka [13]: 1.34 ×10⁵ /M
16 | Cc1cc(-c2ccccc2)ccc1O[C@@H](Cc1ccccc1)C(=O)O | 68 | 990 | 700 | 
17 | CCCc1ccccc1-c1ccc(OC(Cc2ccccc2)C(=O)O)cc1 (racemic) | 131 | 240 |  | Activity [1]: Active
18 | Cc1cccc(-c2ccc(OC(Cc3ccccc3)C(=O)O)cc2)c1 (racemic) | 69 | 220 | 460 | 
19 | Cc1cccc(Nc2cc(Cl)nc(SCC(=O)O)n2)c1C |  |  |  | Activity [1]: inactive
20 | O=C(O)[C@H](Cc1ccccc1)Oc1ccc(-c2ccccc2-c2ccccc2)cc1 | 132 | 44 | 1400 | 
21 | Cc1cc(-c2ccccc2)cc(C)c1O[C@@H](Cc1ccccc1)C(=O)O | 61 | 1130 | 3100 | 
22 | O=C(O)[C@H](Cc1ccccc1)Oc1ccc(-c2ccccc2C(F)(F)F)cc1 | 126 | 22 | 1000 | 
23 | CC(C)c1ccccc1-c1ccc(OC(Cc2ccccc2)C(=O)O)cc1 (single isomer, unassigned; form 1) [listing 2 of 2 here] |  | 12 | 1000 | 
24 | COc1ccccc1-c1ccc(O[C@@H](Cc2ccccc2)C(=O)O)cc1 | 124 | 130 | 2300 | 
